Experimental findings from PubChem BioAssay AID2204 (Vanderbilt High Throughput Screening Facility, 2009) are described below.

What all share (assay): muscarinic M1-M5 subtype PAM potency panel, profiling panel, selectivity assay for M5 allosteric modulator project, cell-based, calcium flux (AID 2204)
Conditions in all cases: CHO-K1 mAChR panel, Fluo-4 calcium flux, ACh EC20
Background: A change in cytosolic calcium serves as a functional read-out for many receptors and channels.

The target of test [1] is Muscarinic acetylcholine receptor M5 (Homo sapiens) (UniProt P08912). The method in brief: (§1)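 Assay system: transfected CHO-K1 cell lines; Times: 1.5 min compound pre-incubation, 50 s agonist exposure, 25 °C; Reagent: acetylcholine at EC20; Measured by: calcium mobilization signal; Medium: HBSS buffer, pH 7.4, with 2.5 mM probenecid, 20 mM HEPES.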
Sequence of Muscarinic acetylcholine receptor M5 (Homo sapiens) (P08912 whole entry, looked up): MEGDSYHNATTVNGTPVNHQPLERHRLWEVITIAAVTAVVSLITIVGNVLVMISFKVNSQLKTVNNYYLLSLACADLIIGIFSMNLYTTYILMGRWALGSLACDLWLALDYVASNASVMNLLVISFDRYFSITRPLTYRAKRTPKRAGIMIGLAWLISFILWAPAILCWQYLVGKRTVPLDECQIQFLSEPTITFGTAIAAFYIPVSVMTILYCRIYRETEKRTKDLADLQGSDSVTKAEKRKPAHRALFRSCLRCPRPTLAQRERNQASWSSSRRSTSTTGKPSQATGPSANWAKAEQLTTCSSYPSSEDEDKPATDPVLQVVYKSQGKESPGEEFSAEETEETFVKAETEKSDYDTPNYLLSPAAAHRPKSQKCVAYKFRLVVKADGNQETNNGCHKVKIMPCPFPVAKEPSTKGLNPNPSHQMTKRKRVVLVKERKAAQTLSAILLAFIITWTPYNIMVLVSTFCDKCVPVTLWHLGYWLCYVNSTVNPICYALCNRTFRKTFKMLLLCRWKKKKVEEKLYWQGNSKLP
The target in test [2] is Muscarinic acetylcholine receptor M3 (Homo sapiens) (UniProt P20309). Put shortly: as §1
Sequence of Muscarinic acetylcholine receptor M3 (Homo sapiens) (P20309 whole entry, looked up): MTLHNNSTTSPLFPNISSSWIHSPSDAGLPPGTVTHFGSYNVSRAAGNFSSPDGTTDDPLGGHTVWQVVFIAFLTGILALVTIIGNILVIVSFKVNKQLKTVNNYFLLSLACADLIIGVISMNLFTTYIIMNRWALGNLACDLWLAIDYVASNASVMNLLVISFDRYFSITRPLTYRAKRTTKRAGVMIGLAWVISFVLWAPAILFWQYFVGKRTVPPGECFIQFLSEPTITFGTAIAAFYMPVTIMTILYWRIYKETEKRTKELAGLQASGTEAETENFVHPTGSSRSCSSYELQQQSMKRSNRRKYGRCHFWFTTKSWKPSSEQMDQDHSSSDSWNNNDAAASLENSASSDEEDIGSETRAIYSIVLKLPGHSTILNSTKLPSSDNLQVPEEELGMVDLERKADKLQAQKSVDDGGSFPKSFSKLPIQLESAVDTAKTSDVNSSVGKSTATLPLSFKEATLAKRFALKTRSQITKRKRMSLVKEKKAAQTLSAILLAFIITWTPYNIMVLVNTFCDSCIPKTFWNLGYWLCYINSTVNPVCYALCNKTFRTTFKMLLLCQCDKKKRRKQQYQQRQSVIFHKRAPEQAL
The target of test [3] is Muscarinic acetylcholine receptor M1 (Rattus norvegicus) (UniProt P08482). The method in brief:
as §1

Sequence of Muscarinic acetylcholine receptor M1 (Rattus norvegicus) (P08482 whole entry, looked up): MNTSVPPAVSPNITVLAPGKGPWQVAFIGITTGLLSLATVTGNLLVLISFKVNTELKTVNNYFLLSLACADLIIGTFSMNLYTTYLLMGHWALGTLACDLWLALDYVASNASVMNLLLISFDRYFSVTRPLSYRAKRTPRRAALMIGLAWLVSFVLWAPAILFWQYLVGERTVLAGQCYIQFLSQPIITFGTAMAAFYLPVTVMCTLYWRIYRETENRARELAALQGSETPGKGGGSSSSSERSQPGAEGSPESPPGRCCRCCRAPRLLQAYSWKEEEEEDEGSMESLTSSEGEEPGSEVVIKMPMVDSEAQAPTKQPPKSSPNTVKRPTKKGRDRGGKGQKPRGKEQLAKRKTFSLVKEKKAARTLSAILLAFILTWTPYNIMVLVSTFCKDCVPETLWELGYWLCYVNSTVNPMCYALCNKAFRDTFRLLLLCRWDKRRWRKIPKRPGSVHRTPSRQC

A word on the EC50: it is the concentration giving half of the maximal effect. As to `O=C1C(=O)N(Cc2ccc(-c3ccc(F)nc3)cc2)c2ccc(OC(F)(F)F)cc21`, the EC50 in test [1] was found to be 3.59 µM.
For the compound `COc1ccccc1-c1ccc(CN2C(=O)C(=O)c3cc(OC(F)(F)F)ccc32)cc1`, in test [1], the EC50 is 3.86 µM.
Take `O=C1C(=O)N(Cc2ccc(Br)cc2)c2ccccc21`: the figures for the EC50 in test [1], in test [2] and in test [3] were 4.08 µM, 6.38 µM and 6.04 µM, respectively.
`O=C1C(=O)N(Cc2ccc(-c3ccsc3)cc2)c2ccc(OC(F)(F)F)cc21`: the EC50 in test [1] was 2.77 µM.
The same measure, in the same setting: then `Cn1cc(-c2ccc(CN3C(=O)C(=O)c4cc(OC(F)(F)F)ccc43)cc2)cn1`, with 3.26 µM; and `O=C1C(=O)N(Cc2ccc(-c3ccc(Cl)nc3)cc2)c2ccc(OC(F)(F)F)cc21`, with 4.83 µM; and `O=C1C(=O)N(Cc2ccc(-c3ccccc3)cc2)c2ccc(OC(F)(F)F)cc21`, with 2.66 µM.
Regarding `O=C1C(=O)N(Cc2ccc(-c3ccccc3)cc2)c2cc(OC(F)(F)F)ccc21`, the EC50 is 2.65 µM in test [1] and 3.07 µM in test [2].
Taken in the same sequence, the figures for `COc1ccc(CN2C(=O)C(=O)c3ccc(OC(F)(F)F)cc32)cc1` were 5.68 µM and 10.3 µM.
Taken in the same sequence, the figures for `COc1ccc(CN2C(=O)C(=O)c3cc(OC(F)(F)F)ccc32)cc1` were 1.16 µM and 109 µM.
On to `O=C1C(=O)N(Cc2ccc(Oc3ccccc3)cc2)c2ccc(OC(F)(F)F)cc21`, for which, in test [1], the EC50 was found to be 1.92 µM.
